Reference: ChEMBL document CHEMBL1140939, “A series of 2,4-disubstituted quinolines as a new class of allosteric enhancers of the adenosine A3 receptor” (J Med Chem, 2009)

Tests used:
[1] = biological target: T1, Adenosine receptor A1 (Homo sapiens) (UniProt P30542); test: Displacement of [125I]AB-MECA from human adenosine A1 receptor expressed in CHO cells at 10 uM; type: cell-based
T1 sequence (whole entry): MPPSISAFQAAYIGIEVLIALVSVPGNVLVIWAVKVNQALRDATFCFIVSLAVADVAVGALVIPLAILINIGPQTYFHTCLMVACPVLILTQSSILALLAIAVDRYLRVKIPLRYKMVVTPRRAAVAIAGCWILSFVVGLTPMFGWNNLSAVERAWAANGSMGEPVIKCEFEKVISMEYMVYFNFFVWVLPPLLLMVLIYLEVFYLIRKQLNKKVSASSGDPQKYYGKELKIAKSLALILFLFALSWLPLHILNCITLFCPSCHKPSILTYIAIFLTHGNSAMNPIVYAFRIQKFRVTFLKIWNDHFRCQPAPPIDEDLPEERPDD
Procedure, shortened: (§1)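 Equilibrium binding on CHO membranes with human A1 (20 µg protein, 60 min) or A3 (10 µg, 120 min) at 25 °C. Buffer 50 mM Tris-HCl pH 8.0, 10 mM MgCl2, 1 mM EDTA, 0.01% CHAPS. Test ligand 10 µM with ~0.1 nM 125I-AB-MECA. Nonspecific binding with 10 µM DPCPX (A1) or 100 µM R-PIA (A3). Filtration, then γ-counting.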

[2] = biological target: T2, Adenosine receptor A3 (Homo sapiens) (UniProt P0DMS8); test: Displacement of [125I]AB-MECA from human adenosine A3 receptor expressed in CHO cells at 10 uM; type: cell-based; procedure, shortened: as §1
T2 sequence (whole entry): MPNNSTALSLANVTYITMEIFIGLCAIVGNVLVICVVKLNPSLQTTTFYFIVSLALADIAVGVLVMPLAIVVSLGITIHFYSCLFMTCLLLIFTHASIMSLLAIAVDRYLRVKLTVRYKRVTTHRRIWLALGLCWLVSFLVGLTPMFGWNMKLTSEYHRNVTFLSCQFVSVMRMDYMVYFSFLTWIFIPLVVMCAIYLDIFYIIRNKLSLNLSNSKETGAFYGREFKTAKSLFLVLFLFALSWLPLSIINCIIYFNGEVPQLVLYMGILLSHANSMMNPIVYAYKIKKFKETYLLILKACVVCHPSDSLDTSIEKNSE

[3] = biological target: Adenosine receptor A2a (Homo sapiens) (UniProt P29274); test: Displacement of [3H]ZM241385 from human adenosine A2A receptor expressed in HEK293 cells at 10 uM; type: cell-based
Procedure, shortened: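 HEK293 membranes with human A2A (30 µg protein) incubated 120 min at 25 °C in 50 mM Tris-HCl pH 7.4 with ~1.7 nM [3H]ZM241385 and 10 µM test ligand. Nonspecific binding defined by 100 µM CGS 21680. Filtration, then liquid scintillation counting.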

[4] = biological target: T3, Adenosine receptor A2b (Homo sapiens) (UniProt P29275); test: Displacement of [3H]MRS1754 from human adenosine A2B receptor expressed in CHO cells at 10 uM; type: cell-based
T3 sequence (whole entry): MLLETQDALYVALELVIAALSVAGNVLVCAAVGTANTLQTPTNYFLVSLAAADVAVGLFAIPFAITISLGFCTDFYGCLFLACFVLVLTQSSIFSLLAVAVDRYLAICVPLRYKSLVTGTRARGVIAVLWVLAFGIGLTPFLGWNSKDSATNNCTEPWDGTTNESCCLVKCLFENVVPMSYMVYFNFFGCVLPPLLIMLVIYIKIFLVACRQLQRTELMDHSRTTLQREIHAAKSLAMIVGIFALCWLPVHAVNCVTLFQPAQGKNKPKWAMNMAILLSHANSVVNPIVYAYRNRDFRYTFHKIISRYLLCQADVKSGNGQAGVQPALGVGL
Procedure, shortened: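 CHO membranes expressing human A2B (20 µg protein) with ~1.2 nM [3H]MRS1754 and 10 µM test ligand, 60 min at 25 °C, in 50 mM Tris-HCl pH 7.4 with 0.1% CHAPS. Nonspecific binding with 1 mM NECA. Filtration, then scintillation counting.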

[5] = biological target: T1, Adenosine receptor A1 (Homo sapiens); test: Binding affinity to human adenosine A1 receptor expressed in CHO cells assessed as enhancement of DPCPX-induced displacement of [125I]AB-MECA from receptor at 10 uM after 90 mins relative to control; type: cell-based
Procedure, shortened: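 CHO membranes expressing human A1 (20 µg) or A3 (10 µg) preincubated with ~0.1 nM 125I-AB-MECA at 25 °C, 60 min (A1) or 120 min (A3), in 50 mM Tris-HCl pH 8.0, 10 mM MgCl2, 1 mM EDTA, 0.01% CHAPS. Dissociation started with 10 µM DPCPX (A1) or 10 µM Cl-IB-MECA (A3), with or without modulator. Bound ligand read at 90 min (A1) or 120 min (A3); control = 100%. Two assays in duplicate.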

[6] = biological target: T2, Adenosine receptor A3 (Homo sapiens); test: Binding affinity to human adenosine A3 receptor expressed in CHO cells assessed as enhancement of C1IB-MECA-induced displacement of [125I]AB-MECA from receptor at 10 uM after 120 mins relative to control
[7] = biological target: T2, Adenosine receptor A3 (Homo sapiens); test: Intrinsic activity at human adenosine A3 receptor expressed in CHO cells assessed as increase in C1IB-MECA-stimulated inhibition of forskolin-induced cAMP release at 10 uM by TR-FRET assay; type: functional, cell-based
Procedure, shortened: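 Forskolin-stimulated cAMP in CHOhA3 cells (~5000/well). Cl-IB-MECA concentration range given with or without 10 µM modulator in stimulation buffer (PBS, 5 mM Hepes pH 7.4, 0.1% BSA, 50 µM rolipram, 50 µM cilostamide), 15 min at room temperature. Forskolin 1 µM added, 30 min at room temperature. TR-FRET cAMP read-out. 100% = cAMP with 10 µM Cl-IB-MECA, 0% = forskolin alone. Three assays in duplicate.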

Sequence of Adenosine receptor A2a (Homo sapiens) (P29274 whole entry): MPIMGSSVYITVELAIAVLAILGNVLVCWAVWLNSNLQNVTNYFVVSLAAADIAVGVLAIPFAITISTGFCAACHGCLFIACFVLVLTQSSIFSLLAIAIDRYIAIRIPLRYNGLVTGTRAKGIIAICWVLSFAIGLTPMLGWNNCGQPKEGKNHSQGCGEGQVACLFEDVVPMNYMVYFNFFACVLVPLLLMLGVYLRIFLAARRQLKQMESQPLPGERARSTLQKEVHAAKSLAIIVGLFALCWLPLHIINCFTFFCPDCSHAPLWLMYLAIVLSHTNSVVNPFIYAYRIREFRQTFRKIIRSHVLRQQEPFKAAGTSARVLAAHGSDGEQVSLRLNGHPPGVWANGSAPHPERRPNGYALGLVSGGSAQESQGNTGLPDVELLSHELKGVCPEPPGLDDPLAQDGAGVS

Row | Activity [1] | Activity [2] | Activity [3] | Activity [4] | Activity [5] | Activity [6] | Emax [7] | SMILES
1 | 23% | 11% | -20% | 37% | 102% | 112% |  | O=C(Nc1cc(Nc2ccc(Cl)c(Cl)c2)nc2ccccc12)c1ccccc1
2 | 17% | 26% | -74% | -50% | 125% | 169% |  | O=C(Nc1cc(Nc2ccc(Cl)c(Cl)c2)nc2ccccc12)C1CCCC1
3 | 22% | 41% | 38% | 51% | 72% | 149% |  | O=C(Nc1cc(Nc2ccc(Cl)c(Cl)c2)nc2ccccc12)C1CCC1
4 | 20% | 10% | 19% | 42% | 118% | 217% |  | O=C(Nc1cc(Nc2ccc3c(c2)CCC3)nc2ccccc12)C1CCCCC1
5 | 11% | 15% | 10% | 13% | 69% | 96% |  | O=C(Nc1cc(Nc2ccc(Cl)c(Cl)c2)nc2ccccc12)c1ccco1
6 | 52% | 27% | 35% | 63% | 115% | 165% |  | Cc1ccc(Nc2cc(NC(=O)C3CCCC3)c3ccccc3n2)cc1
7 | 12% | 12% | -19% | 17% | 94% | 249% | 223% | O=C(Nc1cc(Nc2ccc(Cl)c(Cl)c2)nc2ccccc12)C1CCCCC1
8 | 17% | 21% | 5% | 26% | 70% | 210% |  | O=C(Nc1cc(Nc2ccccc2)nc2ccccc12)C1CCCCC1
9 | 47% | 36% | 14% | 62% | 90% | 147% |  | O=C(Nc1cc(Nc2ccc3c(c2)CCC3)nc2ccccc12)C1CCCC1
10 | 24% | 9% | 19% | 35% | 94% | 134% |  | COc1ccc(Nc2cc(NC(=O)C3CCCC3)c3ccccc3n2)cc1
11 | 34% | 34% | 49% | 28% | 77% | 107% |  | O=C(Nc1cc(NCc2ccccc2)nc2ccccc12)C1CCCC1
12 | 73% | 92% | 95% | 60% | 68% | 100% |  | O=C(Nc1cc(Nc2ccccc2)nc2ccccc12)c1ccco1
13 | 61% | 52% | 56% | 90% | 72% | 102% |  | O=C(Nc1cc(Nc2ccc3cn[nH]c3c2)nc2ccccc12)C1CCCC1
14 | 64% | 46% | 75% | 76% | 77% | 100% |  | O=C(Nc1cc(Nc2ccccc2)nc2ccccc12)c1ccccc1
15 | 76% | 73% | 79% | 66% | 79% | 119% |  | O=C(Nc1cc(Nc2ccccc2)nc2ccccc12)C1CCC1
16 | 80% | 42% | 72% | 14% | 107% | 114% |  | O=C(Nc1cc(NC2CCCC2)nc2ccccc12)C1CCCC1
17 | 49% | 33% | 34% | 61% | 104% | 145% |  | O=C(Nc1cc(Nc2ccccc2)nc2ccccc12)C1CCCC1
18 | 39% | 3% | 16% | 41% | 120% | 229% | 286% | Clc1ccc(Nc2nc3ccccc3c3nc(C4CCCCC4)[nH]c23)cc1Cl
19 | 63% | -3% | -3% | 64% | 121% | 220% |  | Cc1ccc(Nc2cc(NC(=O)C3CCCCC3)c3ccccc3n2)cc1
